# Results published in ChEMBL document CHEMBL2029337, “Synthesis and antimicrobial activities of structurally novel S,S'-bis(heterosubstituted) disulfides” (Bioorg Med Chem Lett, 2012).
# Activity calls are given as the source filed them. The calls are words filed in the database; no cut-off is given here.
# Key:
# [1] = tested on: Bartonella sp.; assay: Antibacterial activity against Bartonella ssp. […] by agar dilution method; type: functional
# [2] = tested on: Escherichia coli; assay: Antibacterial activity against Escherichia coli K-12 […] by agar dilution method; type: functional, organism-based
# [3] = tested on: Staphylococcus aureus; assay: Antibacterial activity against methicillin-susceptible Staphylococcus aureus ATCC 25923 […] by agar dilution method; type: functional
# [4] = tested on: Staphylococcus aureus; assay: Antibacterial activity against methicillin-resistant Staphylococcus aureus ATCC 43300 […] by agar dilution method; type: functional
# [5] = Antibacterial activity against Francisella tularensis subspecies holarctica LVS after 48 hrs by broth dilution method; type: functional, Francisella tularensis subsp. holarctica LVS
# [6] = tested on: Staphylococcus aureus; assay: Antibacterial activity against methicillin-resistant Staphylococcus aureus ATCC 43300 assessed as growth inhibition at 10 ug after 24 hrs by agar-diffusion assay in presence of cystine; type: functional, organism-based
# [7] = tested on: Staphylococcus aureus; assay: Antibacterial activity against methicillin-resistant Staphylococcus aureus ATCC 43300 assessed as growth inhibition at 10 ug after 24 hrs by agar-diffusion assay in presence of CoA; type: functional, organism-based
# Outline: (§1)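 Kirby-Bauer well diffusion on an MRSA lawn (0.5 McFarland suspension swabbed onto tryptic soy agar). Four test agents sat in wells equidistant from a centre well holding 1 mg of additive in DMSO; a DMSO-only centre well served as vehicle control. After overnight incubation at 37 °C, the inhibition zones were examined for size or shape change.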
# [8] = tested on: Staphylococcus aureus; assay: Antibacterial activity against methicillin-resistant Staphylococcus aureus ATCC 43300 assessed as growth inhibition at 10 ug after 24 hrs by agar-diffusion assay in presence of GSH; type: functional, organism-based; outline: as §1
# [9] = tested on: Staphylococcus aureus; assay: Antibacterial activity against methicillin-resistant Staphylococcus aureus ATCC 43300 assessed as growth inhibition at 10 ug after 24 hrs by agar-diffusion assay in presence of glycine; type: functional, organism-based; outline: as §1
# [10] = tested on: Staphylococcus aureus; assay: Antibacterial activity against methicillin-resistant Staphylococcus aureus ATCC 43300 assessed as growth inhibition at 10 ug after 24 hrs by agar-diffusion assay in presence of lysine; type: functional, organism-based; outline: as §1
# [11] = tested on: Staphylococcus aureus; assay: Antibacterial activity against methicillin-resistant Staphylococcus aureus ATCC 43300 assessed as growth inhibition at 10 ug after 24 hrs by agar-diffusion assay in presence of valine; type: functional, organism-based; outline: as §1
# [12] = tested on: Staphylococcus aureus; assay: Antibacterial activity against methicillin-resistant Staphylococcus aureus ATCC 43300 assessed as growth inhibition at 10 ug after 24 hrs by agar-diffusion assay in presence of iPrSSiPr; type: functional, organism-based; outline: as §1
# [13] = tested on: Staphylococcus aureus; assay: Antibacterial activity against methicillin-resistant Staphylococcus aureus ATCC 43300 assessed as growth inhibition at 10 ug after 24 hrs by agar-diffusion assay in presence of PPh3; type: functional, organism-based; outline: as §1
# [14] = tested on: Staphylococcus aureus; assay: Antibacterial activity against methicillin-resistant Staphylococcus aureus ATCC 43300 assessed as growth inhibition at 20 ug after 24 hrs by agar-diffusion assay in presence of cystine; type: functional, organism-based
# [15] = tested on: Staphylococcus aureus; assay: Antibacterial activity against methicillin-resistant Staphylococcus aureus ATCC 43300 assessed as growth inhibition at 20 ug after 24 hrs by agar-diffusion assay in presence of CoA; type: functional, organism-based; outline: as §1
# [16] = tested on: Staphylococcus aureus; assay: Antibacterial activity against methicillin-resistant Staphylococcus aureus ATCC 43300 assessed as growth inhibition at 20 ug after 24 hrs by agar-diffusion assay in presence of GSH; type: functional, organism-based; outline: as §1
# [17] = tested on: Staphylococcus aureus; assay: Antibacterial activity against methicillin-resistant Staphylococcus aureus ATCC 43300 assessed as growth inhibition at 20 ug after 24 hrs by agar-diffusion assay in presence of glycine; type: functional, organism-based; outline: as §1
# [18] = tested on: Staphylococcus aureus; assay: Antibacterial activity against methicillin-resistant Staphylococcus aureus ATCC 43300 assessed as growth inhibition at 20 ug after 24 hrs by agar-diffusion assay in presence of lysine; type: functional, organism-based; outline: as §1
# [19] = tested on: Staphylococcus aureus; assay: Antibacterial activity against methicillin-resistant Staphylococcus aureus ATCC 43300 assessed as growth inhibition at 20 ug after 24 hrs by agar-diffusion assay in presence of valine; type: functional, organism-based; outline: as §1
# [20] = tested on: Staphylococcus aureus; assay: Antibacterial activity against methicillin-resistant Staphylococcus aureus ATCC 43300 assessed as growth inhibition at 20 ug after 24 hrs by agar-diffusion assay in presence of iPrSSiPr; type: functional, organism-based; outline: as §1
# [21] = tested on: Staphylococcus aureus; assay: Antibacterial activity against methicillin-resistant Staphylococcus aureus ATCC 43300 assessed as growth inhibition at 20 ug after 24 hrs by agar-diffusion assay in presence of PPh3; type: functional, organism-based; outline: as §1
Compound,Activity [1],Activity [2],MIC [3] [µg/mL],MIC [4] [µg/mL],MIC [5] [µg/mL],other results
c1ccc(NSSNc2ccccc2)cc1,inactive,inactive,4,4,0.5,
C=CCN(CC=C)SSN(CC=C)CC=C,inactive,inactive,1,0.5,16,
C[C@@H](c1ccccc1)N(Cc1ccccc1)SSN(Cc1ccccc1)[C@@H](C)c1ccccc1,inactive,inactive,16,64,16,
CCC(C)SSSSC(C)CC (configuration not stated),inactive,inactive,32,64,16,
CC(C)N(SSN(C(C)C)C(C)C)C(C)C,inactive,inactive,2,1,32,
CN(C)SSN(C)C,inactive,inactive,0.25,0.5,8,
CC[C@H](C)OSSO[C@@H](C)CC,inactive,inactive,16,32,16,
CCCOSSOCCC,inactive,inactive,32,32,16,
CCC(C)NSSNC(C)CC (configuration not stated),inactive,inactive,16,16,8,
CCCNSSNCCC,inactive,inactive,8,4,16,
CCC(C)OSSOC(C)CC (configuration not stated),inactive,inactive,16,8,16,
CCCCSSSSCCCC,inactive,inactive,64,32,4,
CC(C)SSc1ccc([N+](=O)[O-])cc1,,,,,,growth inhibition (GI) [6]: inactive; growth inhibition (GI) [7]: inactive; growth inhibition (GI) [8]: inactive; growth inhibition (GI) [9]: Active; growth inhibition (GI) [10]: Active; growth inhibition (GI) [11]: Active; growth inhibition (GI) [12]: Active; growth inhibition (GI) [13]: Active
CCCCNSSNCCCC,inactive,inactive,8,32,4,
CC1(C)S[C@@H]2[C@H](NC(=O)Cc3ccccc3)C(=O)N2[C@H]1C(=O)O [PENICILLIN G],,,0.25,64,,growth inhibition (GI) [6]: Active; growth inhibition (GI) [7]: Active; growth inhibition (GI) [8]: Active; growth inhibition (GI) [9]: Active; growth inhibition (GI) [10]: Active; growth inhibition (GI) [11]: Active; growth inhibition (GI) [12]: Active; growth inhibition (GI) [13]: Active
CCCCOSSOCCCC,inactive,inactive,0.25,8,4,

Compound,Activity [1],Activity [2],MIC [3] [µg/mL],MIC [4] [µg/mL],MIC [5] [µg/mL],other results
CC(C)[C@H]1CC[C@H](C)C[C@@H]1OSSO[C@H]1C[C@@H](C)CC[C@@H]1C(C)C,inactive,inactive,8,8,4,
C=CC(=O)O[C@H]1C(=O)N(SC)[C@H]1c1ccccc1Cl,,,,,,growth inhibition (GI) [14]: inactive; growth inhibition (GI) [15]: inactive; growth inhibition (GI) [16]: inactive; growth inhibition (GI) [17]: Active; growth inhibition (GI) [18]: Active; growth inhibition (GI) [19]: Active; growth inhibition (GI) [20]: Active; growth inhibition (GI) [21]: Active
CC(C)SSSSC(C)C,inactive,inactive,32,32,8,
C[C@H](c1ccccc1)N(Cc1ccccc1)SSN(Cc1ccccc1)[C@H](C)c1ccccc1,inactive,inactive,16,64,16,
c1ccc(OSSOc2ccccc2)cc1,inactive,inactive,2,2,1,
CCCSSSSCCC,inactive,inactive,32,32,1,
CC(C)[C@@H]1CC[C@@H](C)C[C@H]1OSSO[C@@H]1C[C@H](C)CC[C@H]1C(C)C,inactive,inactive,8,16,4,
CC(COSSOCC(C)c1ccccc1)c1ccccc1 (racemic),inactive,inactive,16,16,8,
CC(C)NSSNC(C)C,inactive,inactive,32,32,2,
CC(C)CN(CC(C)C)SSN(CC(C)C)CC(C)C,inactive,inactive,16,16,1,
CC1CCC(C(C)C)C(OSSOC2CC(C)CCC2C(C)C)C1 (racemic),inactive,inactive,8,16,4,
CCN(CC)SSN(CC)CC,inactive,inactive,2,2,16,
c1ccc(SSSSc2ccccc2)cc1,inactive,inactive,8,8,2,
O=C(O)c1cn(C2CC2)c2cc(N3CCNCC3)c(F)cc2c1=O [CIPROFLOXACIN],,,,,0.125,
CC[C@@H](C)OSSO[C@H](C)CC,inactive,inactive,16,32,16,
